Converted amounts (≈) assume the structure as drawn. The source made the active and inactive calls. No cut-off for these calls is given here.
Columns and labels:
[1] = biological target: Histone deacetylase (Rattus norvegicus) (UniProt Q6P6W3+Q99P99+Q99P96+Q4QQW4+Q99P97+Q5RJZ2+B1WBY8); assay: Inhibition of HDAC in rat liver at 1 uM by fluorimetry
Method in brief: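 Rat liver HDAC preparation, non-selective enzyme assay, test compounds at 1 µM; % inhibition is the mean of two experiments.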

[2] = Aqueous solubility of the compound in buffer at pH 7.4 after 24 hrs by spectrophotometric method; format: physicochemical
Method in brief: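 Water solubility in pH 7.4 buffer, measured spectrophotometrically by the method of Schneider and coworkers.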

[3] = biological target: Histone deacetylase 1 (Homo sapiens, UniProt Q13547); assay: Inhibition of recombinant human HDAC1 by fluorimetry
Sequence of Histone deacetylase 1 (Q13547 whole entry): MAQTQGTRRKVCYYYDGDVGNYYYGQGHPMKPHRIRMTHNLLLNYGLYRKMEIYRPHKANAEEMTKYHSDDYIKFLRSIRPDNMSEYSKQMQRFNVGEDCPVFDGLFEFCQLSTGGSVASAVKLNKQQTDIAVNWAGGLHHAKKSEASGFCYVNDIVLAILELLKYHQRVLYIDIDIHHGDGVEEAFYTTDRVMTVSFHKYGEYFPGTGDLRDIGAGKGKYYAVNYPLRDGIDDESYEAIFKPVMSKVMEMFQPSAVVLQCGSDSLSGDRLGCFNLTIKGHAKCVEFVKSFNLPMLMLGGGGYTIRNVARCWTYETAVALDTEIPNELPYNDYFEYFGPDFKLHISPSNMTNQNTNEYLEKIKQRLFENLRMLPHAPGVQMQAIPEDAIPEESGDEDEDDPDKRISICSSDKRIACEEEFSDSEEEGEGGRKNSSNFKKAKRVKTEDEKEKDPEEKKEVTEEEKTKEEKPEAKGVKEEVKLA

[4] = Chemical stability of the compound in acidic buffer assessed as compound hydrolysis at pH 2 measured for 240 mins by HPLC-PDA analysis; format: physicochemical; conditions: pH 2, 4 h
Method in brief: (§1)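 Compounds stirred in pH 7.4 or pH 2 buffer at 37 °C for 240 min; percentage of compound recovered followed over time (30 min and 4 h points). Triplicate runs, values averaged.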

[5] = system: HepG2; assay: Antiproliferative activity against human HepG2 cells assessed as reduction in cell viability after 48 hrs by MTS assay; format: functional, cell-based; conditions: HepG2, 48 h
[6] = Chemical stability of compound in phosphate dibasic buffer assessed as compound degradation at pH 7.4 by HPLC-PDA analysis; format: physicochemical; conditions: read-out: Drug degradation; method in brief: as §1
[7] = Ionization constant, pKa of the compound in buffer measured over 3 hrs by UV spectrometry; format: physicochemical
[8] = biological target: Histone deacetylase 2 (Homo sapiens, UniProt Q92769); assay: Inhibition of recombinant human HDAC2 by fluorimetry
Sequence of Histone deacetylase 2 (Q92769 whole entry): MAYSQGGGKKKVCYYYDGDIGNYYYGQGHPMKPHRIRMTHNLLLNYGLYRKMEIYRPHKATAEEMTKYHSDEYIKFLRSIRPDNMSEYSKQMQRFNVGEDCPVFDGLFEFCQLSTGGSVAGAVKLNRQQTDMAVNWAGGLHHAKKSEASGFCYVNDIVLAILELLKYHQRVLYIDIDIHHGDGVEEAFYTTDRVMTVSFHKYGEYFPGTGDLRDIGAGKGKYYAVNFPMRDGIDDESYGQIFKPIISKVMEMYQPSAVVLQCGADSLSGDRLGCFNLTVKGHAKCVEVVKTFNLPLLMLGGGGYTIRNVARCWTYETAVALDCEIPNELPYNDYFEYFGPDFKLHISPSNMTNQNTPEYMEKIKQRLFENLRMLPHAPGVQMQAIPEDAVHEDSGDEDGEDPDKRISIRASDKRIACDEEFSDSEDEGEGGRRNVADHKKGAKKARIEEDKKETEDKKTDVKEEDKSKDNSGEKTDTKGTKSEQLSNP

[9] = biological target: T1, Protein deacetylase HDAC6 (Homo sapiens, UniProt Q9UBN7); assay: Inhibition of recombinant human HDAC6 by fluorimetry
T1 sequence (Q9UBN7 whole entry): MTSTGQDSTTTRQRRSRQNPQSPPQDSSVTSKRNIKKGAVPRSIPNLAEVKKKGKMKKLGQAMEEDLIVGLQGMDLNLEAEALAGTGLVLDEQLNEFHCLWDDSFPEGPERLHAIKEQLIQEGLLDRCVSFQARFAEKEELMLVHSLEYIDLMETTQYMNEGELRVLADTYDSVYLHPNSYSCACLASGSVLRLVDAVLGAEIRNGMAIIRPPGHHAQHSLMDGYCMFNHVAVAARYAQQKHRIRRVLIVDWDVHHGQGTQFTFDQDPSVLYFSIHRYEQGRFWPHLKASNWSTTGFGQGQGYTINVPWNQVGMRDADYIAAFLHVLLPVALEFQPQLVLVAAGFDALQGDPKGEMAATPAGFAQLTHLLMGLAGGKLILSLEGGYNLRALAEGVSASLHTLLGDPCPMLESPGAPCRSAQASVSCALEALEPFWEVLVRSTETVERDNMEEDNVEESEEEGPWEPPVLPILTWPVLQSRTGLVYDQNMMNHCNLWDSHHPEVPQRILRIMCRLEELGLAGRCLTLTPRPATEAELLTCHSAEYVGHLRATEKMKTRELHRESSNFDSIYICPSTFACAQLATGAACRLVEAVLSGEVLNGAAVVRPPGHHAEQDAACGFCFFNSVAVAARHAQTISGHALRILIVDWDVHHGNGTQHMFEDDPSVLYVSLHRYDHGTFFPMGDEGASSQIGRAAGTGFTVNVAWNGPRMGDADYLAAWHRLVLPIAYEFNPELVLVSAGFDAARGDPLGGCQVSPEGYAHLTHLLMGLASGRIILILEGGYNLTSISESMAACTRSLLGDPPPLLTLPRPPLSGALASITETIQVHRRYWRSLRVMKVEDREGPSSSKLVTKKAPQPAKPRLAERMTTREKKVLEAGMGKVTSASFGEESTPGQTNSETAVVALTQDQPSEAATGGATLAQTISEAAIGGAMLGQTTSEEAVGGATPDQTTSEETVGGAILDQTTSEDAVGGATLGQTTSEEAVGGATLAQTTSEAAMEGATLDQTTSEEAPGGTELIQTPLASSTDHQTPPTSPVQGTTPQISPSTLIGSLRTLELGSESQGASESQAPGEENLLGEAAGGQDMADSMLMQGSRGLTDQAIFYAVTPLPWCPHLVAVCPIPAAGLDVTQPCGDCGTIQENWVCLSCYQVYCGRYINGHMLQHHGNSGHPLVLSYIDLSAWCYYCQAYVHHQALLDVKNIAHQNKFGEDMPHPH

[10] = Antiproliferative activity against human HT144 cells assessed as reduction in cell viability after 48 hrs by MTS assay; format: functional, cell-based; conditions: HT-144, 48 h
[11] = system: HepG2; assay: Antiproliferative activity against human HepG2 cells assessed as reduction in cell viability at 40 uM after 48 hrs by MTS assay; format: functional, cell-based
[12] = Chemical stability of the compound in acidic buffer assessed as compound recovery at pH 2 after 4 hrs by HPLC-PDA analysis; format: physicochemical; conditions: acidic buffer, pH 2; read-out: Drug recovery; method in brief: as §1
[13] = biological target: T2, Protein deacetylase HDAC6 (Homo sapiens) (UniProt Q9UBN7); assay: Inhibition of HDAC6 in human A549 cells assessed as induction of tubulin acetylation at 27 to 54 nM after 24 hrs by Western blotting analysis; format: cell-based
T2 sequence (whole entry): T1 sequence (Q9UBN7 whole entry)
Method in brief: (§2)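 Calu-1 and A549 cells treated 24 h, acetylated tubulin detected by western blot with GAPDH as loading control. DMSO vehicle control; one representative of three independent experiments.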

[14] = biological target: T2, Protein deacetylase HDAC6 (Homo sapiens); assay: Inhibition of HDAC6 in human Calu1 cells assessed as induction of tubulin acetylation at 27 to 54 nM after 24 hrs by Western blotting analysis; format: cell-based; conditions: Calu-1; method in brief: as §2
[15] = system: HT-144; assay: Antiproliferative activity against human HT144 cells assessed as reduction in cell viability at 40 uM after 48 hrs by MTS assay; format: functional, cell-based
[16] = biological target: T3, Histone deacetylase 8 (Homo sapiens, UniProt Q9BY41); assay: Inhibition of recombinant human HDAC8 by fluorimetry
T3 sequence (Q9BY41 whole entry): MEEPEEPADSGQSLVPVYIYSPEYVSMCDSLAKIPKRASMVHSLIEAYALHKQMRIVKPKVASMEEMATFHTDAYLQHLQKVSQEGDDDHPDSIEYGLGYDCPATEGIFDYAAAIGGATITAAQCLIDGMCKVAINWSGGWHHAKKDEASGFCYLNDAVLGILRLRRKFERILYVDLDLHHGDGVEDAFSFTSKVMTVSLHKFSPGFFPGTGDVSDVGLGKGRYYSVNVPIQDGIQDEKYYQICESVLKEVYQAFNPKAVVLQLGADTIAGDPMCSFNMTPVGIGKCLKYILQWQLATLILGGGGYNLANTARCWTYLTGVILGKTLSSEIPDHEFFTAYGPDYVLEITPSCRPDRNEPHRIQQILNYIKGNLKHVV

[17] = system: Calu-1; assay: Inhibition of cell migration in human Calu1 cells at 27 and 54 nM after 48 hrs by scratch test; format: functional, cell-based
Method in brief: (§3)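 Calu-1 migration by scratch test after 48 h treatment. DMSO vehicle control; one representative of three independent experiments.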

[18] = Lipophilicity, logD of the compound at pH 7.4 after 4 hrs; format: physicochemical; conditions: buffer
[19] = biological target: Histone deacetylase; assay: Inhibition of HDAC in rat liver by fluorimetry
Method in brief: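 Rat liver HDAC IC50 from a six-point enzyme assay, three-fold serial dilution starting at 3 µM or 1 µM depending on compound; mean of two experiments ± SD.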

[20] = system: MCF7; assay: Antiproliferative activity against human MCF7 cells assessed as reduction in cell viability at 40 uM after 48 hrs by MTS assay; format: functional, cell-based
Method in brief: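 MCF-7 cells exposed at 40 µM for 48 h, viability by MTS; ANOVA with Tukey's post-test against control.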

[21] = system: HepG2; assay: Effect on cell cycle distribution in human HepG2 cells assessed as decrease in S phase at 5 to 10 uM after 24 to 48 hrs by propidium iodide staining-based flow cytometry; format: functional
Method in brief: (§4)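 Cell cycle of HepG2 cells by flow cytometry after 5 or 10 µM for 24 and 48 h, giving SubG1, G0/G1, S and G2/M fractions. ANOVA with Tukey's post-test against control.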

[22] = system: Calu-1; assay: Inhibition of cell migration in human Calu1 cells at 15 and 30 nM after 48 hrs by scratch test; format: functional, cell-based; method in brief: as §3
[23] = system: HepG2; assay: Effect on cell cycle distribution in human HepG2 cells assessed as decrease in G0/G1 phase at 5 to 10 uM after 24 to 48 hrs by propidium iodide staining-based flow cytometry; format: functional; method in brief: as §4
[24] = system: HepG2; assay: Effect on cell cycle distribution in human HepG2 cells assessed as accumulation at G2/M phase at 5 uM after 24 and 48 hrs by propidium iodide staining-based flow cytometry; format: functional; method in brief: as §4
[25] = biological target: T2, Protein deacetylase HDAC6 (Homo sapiens); assay: Inhibition of HDAC6 in human Calu1 cells assessed as induction of tubulin acetylation at 15 to 54 nM after 24 hrs by Western blotting analysis; format: cell-based; conditions: Calu-1; method in brief: as §2
[26] = system: HepG2; assay: Effect on cell cycle distribution in human HepG2 cells assessed as accumulation at SubG1 phase at 5 to 10 uM after 24 to 48 hrs by propidium iodide staining-based flow cytometry; format: functional; method in brief: as §4
[27] = biological target: T2, Protein deacetylase HDAC6 (Homo sapiens); assay: Inhibition of HDAC6 in human A549 cells assessed as induction of tubulin acetylation at 15 to 54 nM after 24 hrs by Western blotting analysis; format: cell-based; method in brief: as §2

SMILES	inhibition [1] [%]	solubility at 24 h [2] [µM]	IC50 [3] [nM]	IC50 [8] [nM]	IC50 [9] [nM]	IC50 [16] [nM]	Activity [11]	Activity [15]	Activity [20]	other results
CN(/N=C/c1cccc(C(=O)O)c1)C(=O)c1ccc(N(C)C)cc1	-5.8	> 67								
COC(=O)c1cccc(/C=N/NC(=O)c2ccc(N(C)C)cc2)c1	-4.6	3.7 (≈ 1.2 µg/mL)								
CN(C)c1ccc(C(=O)N/N=C/c2ccc(C(=O)O)cc2)cc1	-9.1	> 77								

Further lines, with some results ahead:

inhibition [1] [%]	solubility at 24 h [2] [µM]	IC50 [3] [nM]	IC50 [8] [nM]	IC50 [9] [nM]	IC50 [16] [nM]	SMILES	Activity [11]	Activity [15]	Activity [20]	other results
	1.4 (≈ 0.475 µg/mL)					COC(=O)c1ccc(/C=N/N(C)C(=O)c2ccc(N(C)C)cc2)cc1				
90.4	> 64	> 3000	> 3000	27	130	CN(/N=C/c1ccc(C(=O)NO)cc1)C(=O)c1ccc(N(C)C)cc1	Active	Active	Active	Stability [4]: Unstable; IC50 [5]: 24100 nM; degraded [6]: > 15%; pKa at 3 h [7]: 8.1; IC50 [10]: 36100 nM; remaining at 4 h [12]: 70%; inhibition [13]: Active; inhibition [14]: Active; inhibition [17]: Active; logD at 4 h [18]: 0.98; IC50 [19]: 18 nM
33.4	> 70	> 10000	> 10000	2500	2000	CN(/N=C/c1cccc(C(=O)NO)c1)C(=O)c1ccc(N(C)C)cc1	Active	Active	Active	
90.4	15 (≈ 4.9 µg/mL)	> 3000	> 3000	15	230	CN(C)c1ccc(C(=O)N/N=C/c2ccc(C(=O)NO)cc2)cc1	Active	Active	Active	Activity [21]: Active; inhibition [22]: Active; Activity [23]: Active; Stability [4]: Unstable; IC50 [5]: 9480 nM; degraded [6]: > 15%; pKa at 3 h [7]: 8.1; IC50 [10]: 21200 nM; Activity [24]: Active; inhibition [25]: Active; Activity [26]: Active; logD at 4 h [18]: 0.68; IC50 [19]: 21 nM; inhibition [27]: Active
